Source: ChEMBL document CHEMBL4316616, “Efficacy of TLR7 agonistic imidazoquinoline as immunochemotherapeutic agent against P. Berghei ANKA infected rodent host” (Bioorg Med Chem Lett, 2019)
Activity calls are given as the source filed them. The rule behind the calls is not given here.

Assays:
[1] = test system: Plasmodium berghei; experiment: Antiparasitic activity against Plasmodium berghei ANKA infected in Laca mouse assessed as parasitemia at 10 ug, ip administered for 4 days measured on day 7 by Giemsa-staining based assay; type: functional
[2] = test system: Plasmodium berghei; experiment: Antiparasitic activity against Plasmodium berghei ANKA infected in Laca mouse assessed as reduction in CD3+ cell level in brain at 10 ug, ip administered for 4 days measured on day 10 by flow cytometry; type: functional, organism-based
[3] = Toxicity in Laca mouse infected with Plasmodium berghei ANKA assessed as death at 10 ug, ip administered for 4 days measured on day 15; type: organism-based; conditions: in vivo, 96 h
In short: (§1)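 Six mice per group received 1x10⁶ parasitized RBCs (P. berghei ANKA) i.p. on D0. TLR7 agonist was given i.p., 0.2 mL/mouse, daily D0–D3. PBS-treated infected and uninfected groups served as controls. Survival was monitored alongside parasitemia from Giemsa-stained thin blood smears.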

[4] = test system: Plasmodium berghei; experiment: Antiparasitic activity against Plasmodium berghei ANKA infected in Laca mouse assessed as increase in serum IL-10 level at 10 ug, ip administered for 4 days measured on day 10 by sandwich ELISA; type: functional, organism-based
[5] = test system: Plasmodium berghei; experiment: Antiparasitic activity against Plasmodium berghei ANKA infected in Laca mouse assessed as parasitemia at 10 ug, ip co-administered with chloroquine for 4 days measured on day 30 by Giemsa-staining based assay; type: functional
[6] = test system: Plasmodium berghei; experiment: Antiparasitic activity against Plasmodium berghei ANKA infected in Laca mouse assessed as increase in Treg cell level in brain at 10 ug, ip co-administered with chloroquine for 4 days measured on day 21 by flow cytometry; type: functional, organism-based
[7] = test system: Plasmodium berghei; experiment: Antiparasitic activity against Plasmodium berghei ANKA infected in Laca mouse assessed as increase in Treg cell level in brain at 10 ug, ip administered for 4 days measured on day 10 by flow cytometry; type: functional, organism-based
[8] = Toxicity in Laca mouse infected with Plasmodium berghei ANKA assessed as death at 10 ug, ip co-treated with chloroquine for 4 days measured on day 30; conditions: in vivo, 96 h
[9] = test system: Plasmodium berghei; experiment: Antiparasitic activity against Plasmodium berghei ANKA infected in Laca mouse assessed as increase in IFN-gamma level in serum at 10 ug, ip administered for 4 days measured on day 10 by sandwich ELISA
[10] = test system: Plasmodium berghei; experiment: Antiparasitic activity against Plasmodium berghei ANKA infected in Laca mouse assessed as increase in serum IL-27 level at 10 ug, ip administered for 4 days measured on day 10 by sandwich ELISA; type: functional, organism-based
[11] = test system: Plasmodium berghei; experiment: Antiparasitic activity against Plasmodium berghei ANKA infected in Laca mouse assessed as increase in serum IL-27 level at 10 ug, ip co-administered with chloroquine for 4 days measured on day 10 by sandwich ELISA; type: functional, organism-based
[12] = test system: Plasmodium berghei; experiment: Antiparasitic activity against Plasmodium berghei ANKA infected in Laca mouse assessed as reduction in parasitemia at 10 ug, ip co-administered with chloroquine for 4 days measured on day 25 by Giemsa-staining based assay; type: functional, organism-based
[13] = test system: Plasmodium berghei; experiment: Antiparasitic activity against Plasmodium berghei ANKA infected in Laca mouse assessed as increase in IFN-gamma level in serum at 10 ug, ip co-administered with chloroquine for 4 days measured on day 10 by sandwich ELISA
[14] = test system: Plasmodium berghei; experiment: Antiparasitic activity against Plasmodium berghei ANKA infected in Laca mouse assessed as decrease in serum TNFalpha level at 10 ug, ip administered for 4 days measured on day 10 by sandwich ELISA; type: functional, organism-based
[15] = test system: Plasmodium berghei; experiment: Antiparasitic activity against Plasmodium berghei ANKA infected in Laca mouse assessed as reduction in CD8+ cell level in brain at 10 ug, ip co-administered with chloroquine for 4 days measured on day 21 by flow cytometry; type: functional, organism-based
[16] = test system: Plasmodium berghei; experiment: Antiparasitic activity against Plasmodium berghei ANKA infected in Laca mouse assessed as reduction in CD4+ cell level in brain at 10 ug, ip administered for 4 days measured on day 10 and 21 by flow cytometry; type: functional, organism-based
[17] = test system: Plasmodium berghei; experiment: Antiparasitic activity against Plasmodium berghei ANKA infected in Laca mouse assessed as reduction in CD8+ cell level in brain at 10 ug, ip administered for 4 days measured on day 10 by flow cytometry; type: functional, organism-based
[18] = test system: Plasmodium berghei; experiment: Antiparasitic activity against Plasmodium berghei ANKA infected in Laca mouse assessed as increase in serum IL-12 level at 10 ug, ip administered for 4 days measured on day 10 by sandwich ELISA; type: functional, organism-based
[19] = test system: Plasmodium berghei; experiment: Antiparasitic activity against Plasmodium berghei ANKA infected in Laca mouse assessed as increase in CD3+ cell level in spleen at 10 ug, ip administered for 4 days measured on day 10 by flow cytometry; type: functional, organism-based
[20] = Toxicity in Laca mouse infected with Plasmodium berghei ANKA assessed as body weight loss at 10 ug, ip administered for 4 days; type: organism-based; conditions: in vivo, 96 h
[21] = test system: Plasmodium berghei; experiment: Antiparasitic activity against Plasmodium berghei ANKA infected in Laca mouse assessed as reduction in CD4+ cell level in brain at 10 ug, ip co-administered with chloroquine for 4 days measured on day 10 and 21 by flow cytometry; type: functional, organism-based
[22] = test system: Plasmodium berghei; experiment: Antiparasitic activity against Plasmodium berghei ANKA infected in Laca mouse assessed as reduction in CD8+ cell level in brain at 10 ug, ip co-administered with chloroquine for 4 days measured on day 10 by flow cytometry; type: functional, organism-based
[23] = Toxicity in Laca mouse infected with Plasmodium berghei ANKA assessed as death at 10 ug, ip co-treated with chloroquine for 4 days measured on day 30; type: organism-based; conditions: in vivo, 96 h
In short: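 Mice (6/group) were infected i.p. with 1x10⁶ P. berghei ANKA parasitized RBCs on D0. TLR7 agonist was given i.p. plus chloroquine 10 mg/kg orally (0.2 mL/mouse each), daily D0–D3. Survival and parasitemia (Giemsa-stained thin blood smears of individual mice) were followed for about one month.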

[24] = test system: Plasmodium berghei; experiment: Antiparasitic activity against Plasmodium berghei ANKA infected in Laca mouse assessed as increase in Treg cell level in spleen at 10 ug, ip co-administered with chloroquine for 4 days measured on day 21 by flow cytometry; type: functional, organism-based
[25] = Toxicity in Laca mouse infected with Plasmodium berghei ANKA assessed as death at 10 ug, ip co-treated with chloroquine for 4 days measured on day 30; conditions: in vivo, 96 h; remark: listed apart in the source
[26] = Toxicity in Laca mouse infected with Plasmodium berghei ANKA assessed as death at 10 ug, ip administered for 4 days measured on day 10 and 21; type: organism-based; conditions: in vivo, 96 h; in short: as §1
[27] = test system: Plasmodium berghei; experiment: Antiparasitic activity against Plasmodium berghei ANKA infected in Laca mouse assessed as increase in serum IL-12 level at 10 ug, ip co-administered with chloroquine for 4 days measured on day 10 by sandwich ELISA; type: functional, organism-based
[28] = test system: Plasmodium berghei; experiment: Antiparasitic activity against Plasmodium berghei ANKA infected in Laca mouse assessed as increase in Treg cell level in spleen at 10 ug, ip administered for 4 days measured on day 10 and 21 by flow cytometry; type: functional, organism-based
[29] = Toxicity in Laca mouse infected with Plasmodium berghei ANKA assessed as death at 10 ug, ip administered for 4 days measured on day 9; type: organism-based; conditions: in vivo, 96 h; in short: as §1
[30] = test system: Plasmodium berghei; experiment: Antiparasitic activity against Plasmodium berghei ANKA infected in Laca mouse assessed as decrease in serum TNFalpha level at 10 ug, ip co-administered with chloroquine for 4 days measured on day 10 by sandwich ELISA; type: functional, organism-based
[31] = test system: Plasmodium berghei; experiment: Antiparasitic activity against Plasmodium berghei ANKA infected in Laca mouse assessed as change in Treg cell level in spleen at 10 ug, ip co-administered with chloroquine for 4 days measured on day 10 and 21 by flow cytometry; type: functional, organism-based
[32] = test system: Plasmodium berghei; experiment: Antiparasitic activity against Plasmodium berghei ANKA infected in Laca mouse assessed as reduction in CD4+ cell level in brain at 10 ug, ip co-administered with chloroquine for 4 days measured on day 21 by flow cytometry; type: functional, organism-based
[33] = test system: Plasmodium berghei; experiment: Antiparasitic activity against Plasmodium berghei ANKA infected in Laca mouse assessed as decrease in Treg cell level in brain at 10 ug, ip co-administered with chloroquine for 4 days measured on day 10 by flow cytometry
[34] = test system: Plasmodium berghei; experiment: Antiparasitic activity against Plasmodium berghei ANKA infected in Laca mouse assessed as increase in serum IL-10 level at 10 ug, ip co-administered with chloroquine for 4 days measured on day 10 by sandwich ELISA; type: functional, organism-based
[35] = test system: Plasmodium berghei; experiment: Antiparasitic activity against Plasmodium berghei ANKA infected in Laca mouse assessed as reduction in CD3+ cell level in brain at 10 ug, ip co-administered with chloroquine for 4 days measured on day 10 by flow cytometry; type: functional, organism-based
[36] = test system: Plasmodium berghei; experiment: Antiparasitic activity against Plasmodium berghei ANKA infected in Laca mouse assessed as reduction in parasitemia at 10 ug, ip co-administered with chloroquine for 4 days measured on day 23 by Giemsa-staining based assay; type: functional, organism-based
[37] = test system: Plasmodium berghei; experiment: Antiparasitic activity against Plasmodium berghei ANKA infected in Laca mouse assessed as reduction in CD3+ cell level in brain at 10 ug, ip co-administered with chloroquine for 4 days measured on day 21 by flow cytometry; type: functional, organism-based
[38] = test system: Plasmodium berghei; experiment: Antiparasitic activity against Plasmodium berghei ANKA infected in Laca mouse assessed as increase in CD3+ cell level in spleen at 10 ug, ip co-administered with chloroquine for 4 days measured on day 10 by flow cytometry; type: functional, organism-based
[39] = test system: Plasmodium berghei; experiment: Antiparasitic activity against Plasmodium berghei ANKA infected in Laca mouse assessed as reduction in parasitemia at 10 ug, ip administered for 4 days measured on day 9 by Giemsa-staining based assay; type: functional, organism-based

## CCCCc1nc2c(N)nc3ccccc3c2n1Cc1ccccc1
[1]
  Activity: 5.7%
[2]
  Activity: Active
[3]
  Activity: Toxic
[4]
  Activity: Active
[5]
  Activity: 11.65%
[6]
  Activity: Active
[7]
  Activity: Active
[8]
  Activity: Toxic
[9]
  Activity: Active
[10]
  Activity: Active
[11]
  Activity: Active
[12]
  Activity: inactive
[13]
  Activity: Active
[14]
  Activity: Active
[15]
  Activity: inactive
[16]
  Activity: Active
[17]
  Activity: Active
[18]
  Activity: Active
[19]
  Activity: Active
[20]
  Activity: Toxic
[21]
  Activity: Active
[22]
  Activity: Active
[23]
  Activity: Toxic
[24]
  Activity: Active
[25]
  Activity: Toxic
[26]
  Activity: Toxic
[27]
  Activity: Active
[28]
  Activity: Active
[29]
  Activity: Toxic
[30]
  Activity: Active
[31]
  Activity: Active
[32]
  Activity: inactive
[33]
  Activity: Active
[34]
  Activity: Active
[35]
  Activity: Active
[36]
  Activity: Active
[37]
  Activity: inactive
[38]
  Activity: Active
[39]
  Activity: Active
